According to ChEMBL document CHEMBL1121418, “Synthesis of syn and anti isomers of 6-[[(hydroxyimino)phenyl]methyl]-1-[(1-methylethyl)sulfonyl]-1H-benzimidazol-2-amine. Inhibitors of rhinovirus multiplication” (1980):
Converted amounts (≈) assume the structure as drawn.

Key:
HeLa [1] = assay: Tested in plaque-reduction assay with rhinovirus type 20 at indicated concentration. and the number of plaque formed was reported at conc. 0.75 ug/mL; type: functional, Homo sapiens
Summary of the method: (§1)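 Virus was adsorbed onto confluent monolayers for 1 h at room temperature. Monolayers were overlaid with a 1:1 mix of 1% agarose and 2× MEM (Earle's salts, 2.5% FBS) containing compound, diluted from a 10000 μg/mL Me2SO stock. Flasks were incubated at 32 °C until control plaques reached 2–10 mm. Cells were then fixed in 10% formalin–2% sodium acetate and stained with crystal violet, and plaques were counted. Counts from duplicate flasks were averaged.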

HeLa [2] = assay: Tested in plaque-reduction assay with rhinovirus type 20 at indicated concentration. and the number of plaque formed was reported at conc. 0.04 ug/mL; type: functional, Homo sapiens; summary of the method: as §1
HeLa [3] = assay: Dose required to prevent rhinovirus type 3 plaque formation in HeLa cells by 50%ug/mL of agar overlay; type: functional; details: Homo sapiens, read-out: ID50 (the source's name)
Summary of the method: (§2)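 Confluent monolayers in flasks received 0.3 mL of diluted virus and adsorbed 1 h at room temperature. They were then overlaid with 1% agarose plus 2× MEM (Earle's salts, 2.5% FBS, penicillin, streptomycin) containing compound diluted from a 10000 μg/mL Me₂SO stock. Flasks were held at 32 °C until control plaques reached 2–10 mm, then fixed with formalin-acetate and stained with crystal violet. Plaques were counted in duplicate flasks and averaged, and ID₅₀ was estimated by plotting the 10–90% inhibition points.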

HeLa [4] = assay: Dose required to prevent rhinovirus type 16 plaque formation in HeLa cells by 50%ug/mL of agar overlay; type: functional; details: Homo sapiens, read-out: ID50 (the source's name)
Summary of the method: (§3)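 Confluent monolayers were infected with diluted virus and allowed to adsorb for 1 h at room temperature. They were then overlaid with 1% agarose mixed 1:1 with 2× MEM (Earle's salts, 2.5% FBS), containing compound diluted from a 10000 μg/mL Me2SO stock. Incubation was at 32 °C until control plaques reached 2–10 mm. Cells were fixed with formalin–sodium acetate and stained with crystal violet, and plaques were counted. Duplicate flasks were averaged, and ID50 was estimated by plotting results between 10% and 90% inhibition.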

HeLa [5] = assay: Percent reduction of plaque formation by rhinovirus type 20 in HeLa cells at conc. 0.02 ug/mL.; type: functional, Homo sapiens; summary of the method: as §1
HeLa [6] = assay: Tested in plaque-reduction assay with rhinovirus type 20 at indicated concentration. and the number of plaque formed was reported at conc. 0.02 ug/mL; type: functional, Homo sapiens; summary of the method: as §1
HeLa [7] = assay: Dose required to prevent rhinovirus type 14 plaque formation in HeLa cells by 50%ug/mL of agar overlay; type: functional, Homo sapiens; summary of the method: as §3
HeLa [8] = assay: Tested in plaque-reduction assay with rhinovirus type 20 at indicated concentration. and the number of plaque formed was reported at conc. 0.08 ug/mL; type: functional, Homo sapiens; summary of the method: as §1
HeLa [9] = assay: Percent reduction of plaque formation by rhinovirus type 20 in HeLa cells at conc. 0.17 ug/mL.; type: functional, Homo sapiens; summary of the method: as §1
HeLa [10] = assay: Dose required to prevent rhinovirus type 48 plaque formation in HeLa cells by 50%ug/mL of agar overlay; type: functional; details: Homo sapiens, read-out: ID50 (the source's name); summary of the method: as §3
HeLa [11] = assay: Dose required to prevent rhinovirus type 15 plaque formation in HeLa cells by 50%ug/mL of agar overlay; type: functional; details: Homo sapiens, read-out: ID50 (the source's name); summary of the method: as §3
HeLa [12] = assay: Dose required to prevent rhinovirus type 61 plaque formation in HeLa cells by 50%ug/mL of agar overlay; type: functional; details: Homo sapiens, read-out: ID50 (the source's name); summary of the method: as §3
HeLa [13] = assay: Percent reduction of plaque formation by rhinovirus type 20 in HeLa cells at conc. 0.35 ug/mL.; type: functional, Homo sapiens; summary of the method: as §1
HeLa [14] = assay: Dose required to prevent rhinovirus type 50 plaque formation in HeLa cells by 50%ug/mL of agar overlay; type: functional; details: Homo sapiens, read-out: ID50 (the source's name); summary of the method: as §2
HeLa [15] = assay: Dose required to prevent rhinovirus type 32 plaque formation in HeLa cells by 50%ug/mL of agar overlay; type: functional; details: Homo sapiens, read-out: ID50 (the source's name); summary of the method: as §3
HeLa [16] = assay: Percent reduction of plaque formation by rhinovirus type 20 in HeLa cells at conc. 0.04 ug/mL.; type: functional, Homo sapiens; summary of the method: as §1
HeLa [17] = assay: Tested in plaque-reduction assay with rhinovirus type 20 at indicated concentration. and the number of plaque formed was reported at conc. 0.35 ug/mL; type: functional, Homo sapiens; summary of the method: as §1
HeLa [18] = assay: Dose required to prevent rhinovirus type 69 plaque formation in HeLa cells by 50%ug/mL of agar overlay; type: functional; details: Homo sapiens, read-out: ID50 (the source's name); summary of the method: as §3
HeLa [19] = assay: Percent reduction of plaque formation by rhinovirus type 20 in HeLa cells at conc. 0.75 ug/mL.; type: functional, Homo sapiens; summary of the method: as §1
HeLa [20] = assay: Dose required to prevent rhinovirus type 37 plaque formation in HeLa cells by 50%ug/mL of agar overlay; type: functional; details: Homo sapiens, read-out: ID50 (the source's name); summary of the method: as §2
HeLa [21] = assay: Dose required to prevent rhinovirus type 72 plaque formation in HeLa cells by 50%ug/mL of agar overlay; type: functional; details: Homo sapiens, read-out: ID50 (the source's name); summary of the method: as §3
HeLa [22] = assay: Dose required to prevent rhinovirus type 20 plaque formation in HeLa cells by 50%ug/mL of agar overlay; type: functional; details: Homo sapiens, read-out: ID50 (the source's name); summary of the method: as §3
HeLa [23] = assay: Percent reduction of plaque formation by rhinovirus type 20 in HeLa cells at conc. 0.00 ug/mL.; type: functional, Homo sapiens; summary of the method: as §1
HeLa [24] = assay: Tested in plaque-reduction assay with rhinovirus type 20 at indicated concentration. and the number of plaque formed was reported at conc. 0.17 ug/mL; type: functional, Homo sapiens; summary of the method: as §1
HeLa [25] = assay: Dose required to prevent rhinovirus type 33 plaque formation in HeLa cells by 50%ug/mL of agar overlay; type: functional; details: Homo sapiens, read-out: ID50 (the source's name); summary of the method: as §3
HeLa [26] = assay: Percent reduction of plaque formation by rhinovirus type 20 in HeLa cells at conc. 0.08 ug/mL.; type: functional, Homo sapiens; summary of the method: as §1
HeLa [27] = assay: Tested in plaque-reduction assay with rhinovirus type 20 at indicated concentration. and the number of plaque formed was reported at conc. 0.00 ug/mL; type: functional, Homo sapiens; summary of the method: as §1
HeLa [28] = assay: Dose required to prevent rhinovirus type 65 plaque formation in HeLa cells by 50%ug/mL of agar overlay; type: functional; details: Homo sapiens, read-out: ID50 (the source's name); summary of the method: as §3
HeLa [29] = assay: Percent reduction of plaque formation by rhinovirus type 20 in HeLa cells at conc. 1.5 ug/mL.; type: functional, Homo sapiens; summary of the method: as §1
HeLa [30] = assay: Tested in plaque-reduction assay with rhinovirus type 20 at indicated concentration. and the number of plaque formed was reported at conc. 3.0 ug/mL; type: functional, Homo sapiens; summary of the method: as §1
HeLa [31] = assay: Percent reduction of plaque formation by rhinovirus type 20 in HeLa cells at conc. 3.0 ug/mL.; type: functional, Homo sapiens; summary of the method: as §1
HeLa [32] = assay: Dose required to prevent rhinovirus type 70 plaque formation in HeLa cells by 50%ug/mL of agar overlay; type: functional; details: Homo sapiens, read-out: ID50 (the source's name); summary of the method: as §2
HeLa [33] = assay: Tested in plaque-reduction assay with rhinovirus type 20 at indicated concentration. and the number of plaque formed was reported at conc. 1.5 ug/mL; type: functional, Homo sapiens; summary of the method: as §1

CC(C)S(=O)(=O)n1c(N)nc2ccc(/C(=N/O)c3ccccc3)cc21 [ENVIROXIME]
No. of plaques (HeLa [1]): 0
No. of plaques (HeLa [2]): 18
IC50 (HeLa [3]): 0.04 µg/mL (≈ 0.112 µM)
IC50 (HeLa [4]): 0.02 µg/mL (≈ 0.0558 µM)
Reduction (HeLa [5]): 55%
No. of plaques (HeLa [6]): 68
ID50 (HeLa [7]): 0.03 pug ml-1
No. of plaques (HeLa [8]): 0
Reduction (HeLa [9]): 100%
IC50 (HeLa [10]): 0.03 µg/mL (≈ 0.0837 µM)
IC50 (HeLa [11]): 0.02 µg/mL (≈ 0.0558 µM)
IC50 (HeLa [12]): 0.01 µg/mL (≈ 0.0279 µM)
Reduction (HeLa [13]): 100%
IC50 (HeLa [14]): > 0.01 µg/mL
IC50 (HeLa [15]): 0.01 µg/mL (≈ 0.0279 µM)
Reduction (HeLa [16]): 87%
No. of plaques (HeLa [17]): 0
IC50 (HeLa [18]): 0.01 µg/mL (≈ 0.0279 µM)
Reduction (HeLa [19]): 100%
IC50 (HeLa [20]): 0.04 µg/mL (≈ 0.112 µM)
IC50 (HeLa [21]): 0.03 µg/mL (≈ 0.0837 µM)
IC50 (HeLa [22]): 0.02 µg/mL (≈ 0.0558 µM)
Reduction (HeLa [23]): 0%
No. of plaques (HeLa [24]): 0
IC50 (HeLa [25]): 0.01 µg/mL (≈ 0.0279 µM)
Reduction (HeLa [26]): 100%
No. of plaques (HeLa [27]): 153
IC50 (HeLa [28]): > 0.01 µg/mL

CC(C)S(=O)(=O)n1c(N)nc2ccc(/C(=N\O)c3ccccc3)cc21 [ZINVIROXIME]
No. of plaques (HeLa [1]): 0
IC50 (HeLa [3]): 0.37 µg/mL (≈ 1.03 µM)
IC50 (HeLa [4]): 0.16 µg/mL (≈ 0.446 µM)
IC50 (HeLa [7]; Homo sapiens, HeLa, read-out: ID50 (the source's name)): 0.36 µg/mL (≈ 1 µM)
No. of plaques (HeLa [8]): 127
Reduction (HeLa [29]): 100%
Reduction (HeLa [9]): 50%
IC50 (HeLa [10]): 0.28 µg/mL (≈ 0.781 µM)
IC50 (HeLa [11]): 0.14 µg/mL (≈ 0.391 µM)
IC50 (HeLa [12]): 0.07 µg/mL (≈ 0.195 µM)
Reduction (HeLa [13]): 67%
IC50 (HeLa [14]): 0.12 µg/mL (≈ 0.335 µM)
IC50 (HeLa [15]): 0.13 µg/mL (≈ 0.363 µM)
No. of plaques (HeLa [17]): 49
No. of plaques (HeLa [30]): 0
IC50 (HeLa [18]): 0.08 µg/mL (≈ 0.223 µM)
Reduction (HeLa [31]): 100%
Reduction (HeLa [19]): 100%
IC50 (HeLa [20]): 0.25 µg/mL (≈ 0.697 µM)
IC50 (HeLa [21]): 0.3 µg/mL (≈ 0.837 µM)
IC50 (HeLa [22]): 0.19 µg/mL (≈ 0.53 µM)
Reduction (HeLa [23]): 0%
No. of plaques (HeLa [24]): 87
IC50 (HeLa [32]): 0.06 µg/mL (≈ 0.167 µM)
No. of plaques (HeLa [33]): 0
IC50 (HeLa [25]): 0.1 µg/mL (≈ 0.279 µM)
Reduction (HeLa [26]): 16%
No. of plaques (HeLa [27]): 153
IC50 (HeLa [28]): 0.07 µg/mL (≈ 0.195 µM)
